Hck-Nef inh – blocks Nef-activated human Hck kinase | AID 463187 | P08631 | 0.68% of 220,000 active | inhibition, % at 20 µM | Recombinant Hck-YEEI plus Nef, Z-Lyte FRET kinase assay;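 active = Hck-Nef kinase inhibition above about 50%, limit read from the data; inactive = inhibition below that limit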;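 also: 0% = DMSO with Hck plus Nef and 100% = Hck alone without Nef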
Runt-CBFb FRET – blocks binding of human RUNX1 Runt domain to CBFb; Cerulean-Runt/Venus-CBFb FRET ratio 530/480, 1 h; inhibition, % at 20 µM; Q01196+Q13951; 0.46% of 220,000 active; AID 1496;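 active = inhibition over about 50% at 20 µM in the single-dose screen, limit read from the data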;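 also: 0% = DMSO wells and 100% = excess unlabeled CBFb competitor control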
Target sequence (Q01196 whole entry, looked up, the tested form may be a part): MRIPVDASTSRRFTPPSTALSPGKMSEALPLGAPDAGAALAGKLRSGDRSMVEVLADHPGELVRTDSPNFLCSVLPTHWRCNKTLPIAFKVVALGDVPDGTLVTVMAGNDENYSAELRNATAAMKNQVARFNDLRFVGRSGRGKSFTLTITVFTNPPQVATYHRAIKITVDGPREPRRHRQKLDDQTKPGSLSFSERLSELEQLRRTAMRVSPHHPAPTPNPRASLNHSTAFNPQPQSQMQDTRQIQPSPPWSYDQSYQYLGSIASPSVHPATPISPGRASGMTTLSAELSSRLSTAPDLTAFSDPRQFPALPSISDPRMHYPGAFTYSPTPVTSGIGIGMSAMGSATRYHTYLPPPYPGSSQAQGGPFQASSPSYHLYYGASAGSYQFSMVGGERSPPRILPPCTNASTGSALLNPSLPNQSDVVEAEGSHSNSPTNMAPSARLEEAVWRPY
Target sequence (Q13951 whole entry, looked up, the tested form may be a part): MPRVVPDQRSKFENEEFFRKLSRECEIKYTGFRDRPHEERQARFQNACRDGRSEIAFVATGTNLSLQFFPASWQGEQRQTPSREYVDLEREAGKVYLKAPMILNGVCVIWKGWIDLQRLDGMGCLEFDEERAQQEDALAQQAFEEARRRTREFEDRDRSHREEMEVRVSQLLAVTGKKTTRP
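Measured by: fluorescence energy transfer, 422 nm excitation, 530/480 nm emission; Assay system: Cerulean-Runt domain; Medium: Tris pH 7.5 buffer with BSA; Measure: loss of energy transfer signal; Controls: 5 µM unlabeled CBFb as full-inhibition high control; Incubation: protein complex preformed 1 h, compound exposure 1 h, room temperature, dark.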
zVAD death inh – L929 zVAD cell death inhibition; AID 1377; L929 zVAD necroptosis rescue, ATP luminescence, 24 h; with zVAD 60 µM; viability rescue, % at 10 µM; 0.38% of 220,000 active;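 active = activation, scaled between plate controls, above about 75%, limit read from the data; inactive = activation under that limit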;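 also: 0% = zVAD with DMSO and 100% = DMSO alone without zVAD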
Runt-SMMHC FRET – Runt domain-CBFb-SMMHC interaction inhibition | AID 1434 | Cerulean-Runt/Venus-CBFb-SMMHC FRET ratio 530/480, 1 h | inhibition, % at 20 µM | 0.74% of 220,000 active;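 active = mean inhibition across duplicate retests at 20 µM reaching about 50%, limit read from the data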;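 also: 0% = DMSO wells and 100% = wells with excess untagged CBFb-SMMHC; inhibitors lower the FRET ratio by blocking Runt binding to CBFb-SMMHC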
RanGTP-Impb inh – inhibitors of RanGTP-importin-beta interaction, primary screen, biochemical, FRET, CFP-Ran, YFP-importin-beta, homogeneous. AID 2216. cell-free CFP-Ran/YFP-importin-beta FRET ratio. 1.1% of 300,000 active. inhibition, % (test concentration not listed);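 active = more than half of the replicate wells show a fall in the fluorescence ratio signal beyond about 16%, limit read from the data, passing the limit was not always enough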;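 also: 0% = DMSO wells and 100% = Ran loaded with GDP instead of GTP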
TNF death inh – inhibitors of TNF-alpha induced necroptosis in Jurkat FADD-/- cells; Jurkat FADD-/- TNF necroptosis rescue, ATP luminescence, 24 h; 0 = TNF only, 100 = no-TNF cells; activation (protection from cell death), % at 10 µM; 0.068% of 220,000 active; AID 463075;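 active = activation, meaning protection from cell death, of at least 50% relative to plate controls; inactive = activation below 50%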;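 also: necroptosis triggered by 40 ng/mL TNF-alpha added together with compound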
* marks the source's active call; other numbers are inactive results; ? = inconclusive; · = no result shown. Sampled rows, rich in hits. Any-hit rate of the full collection: about 2.1%.

SMILES	Hck-Nef inh	Runt-CBFb FRET	zVAD death inh	Runt-SMMHC FRET	RanGTP-Impb inh	TNF death inh
Cc1ccc(NC(=O)c2ccc(OCC3CCCO3)cc2)nc1 (stereo unspecified)	·	·	·	·	8	·
CCC(Oc1ccccc1)C(=O)Nc1nnc(S(=O)(=O)N2CCCC2)s1 (stereo unspecified)	·	·	·	·	3	·
Cc1ccccc1Oc1nc2c(C)cccn2c(=O)c1/C=C(\C#N)C(=O)NC1CCS(=O)(=O)C1 (stereo unspecified)	9	113*	0	76*	13	-13
O=C(CSc1nc2nc(-c3cccs3)cc(C(F)(F)F)c2c(=O)[nH]1)Nc1ccc(F)c(F)c1	54*	-8	0	-1	1	0
CCOc1ccc(N=C2NC(=O)SC2CC(=O)OC)cc1 (stereo unspecified)	-1	1	0	-7	-1	-1
COc1ccc(OC)c(C2C(C(=O)Nc3nc4ccccc4s3)=C(C)NC3=C2C(=O)CCC3)c1 (stereo unspecified)	43	22	0	142*	8	3
N#C[C@H]1[C@H](c2ccccc2)[C@](C#N)(C(=O)c2ccccc2)[C@@H]2C=Cc3ccccc3N21	6	5	0	7	47*	-17
COc1ccccc1C1CN(c2ccccc2)N=C1c1cccs1 (stereo unspecified)	44	46	1	59*	3	0
CSc1ccc(C2N=C(c3ccccc3)NO2)cc1 (stereo unspecified)	·	·	·	·	-1	·
N=c1c(S(=O)(=O)c2ccc(Cl)cc2)cc2c(=O)n3ccccc3nc2n1CCN1CCOCC1	18	90*	-2	63*	6	2
CCN(CC)S(=O)(=O)c1ccc(NCc2ccccc2)nc1	2	-3	3	-3	-4	1
C=CCn1c(O)c(N=NC(=S)Nc2ccccc2F)c2ccccc21	25	39	-1	-1	-1	-1
CC(/C=C/C(=O)c1ccc(C)cc1)=C\c1ccccc1	0	9	0	3	-3	-2
CCN(c1ccccc1)S(=O)(=O)c1ccc(Cl)c(NC(=O)COC(=O)c2ccc(O)cc2)c1	-1	1	0	4	?	1
CSCC(C)N1CCC(Oc2cccc(C(=O)NCc3ccccn3)c2)CC1 (stereo unspecified)	·	·	·	·	30*	·
Cc1cccn2c(=O)c(/C=C(\C#N)C(=O)NC3CCS(=O)(=O)C3)c(N3CC(C)OC(C)C3)nc12 (stereo unspecified)	3	12	0	103*	?	0
Cc1cnc(NC(=O)C2COc3ccccc3O2)s1 (stereo unspecified)	1	-1	1	-5	-4	76*
COc1ccc(Nc2c3c(c(C#N)c4nc5ccccc5n24)CCC3)cc1	1	·	0	34	-3	-2
Cc1c(-c2cccc(Cl)c2)nc2ccccc2c1C(=O)OC/C(O)=C(\C#N)c1nc2ccccc2[nH]1	32	23	6	54*	0	2
O=S(=O)(NC1CCCCC1N1CCC(O)CC1)c1ccccc1 (stereo unspecified)	·	·	·	·	56*	·
NC(=O)c1c(NC(=O)c2c(F)cccc2F)sc2c1CCN(Cc1ccccc1)C2	·	·	·	·	163*	·
COc1ccc(-n2c3c(cc(C#N)c2=O)C(=O)CCC3)cc1	-9	0	0	-5	-1	1
Cc1ccccc1-n1c(=O)cc(N2CCCCCC2)[nH]c1=O	-2	·	1	0	145*	2
CCCOc1ccc(-c2nn(-c3ccccc3)cc2/C=C2\SC(N)=NC2=O)cc1	7	-1	0	21	19*	1
COc1ccc2nc3ccccc3nc2c1	8	1	8	86*	38*	0
SMILES	Hck-Nef inh	Runt-CBFb FRET	zVAD death inh	Runt-SMMHC FRET	RanGTP-Impb inh	TNF death inh
CC(C)(C)C1=CC(=O)C(=O)C(C(C)(C)C)=C1	56*	48	2	70	3	-19
CCOC(=O)c1sc(NC(=O)Cc2ccc(F)cc2)nc1C	26	-2	67	2	0	7
CN(C)C(=O)c1ccc(-n2cccn2)nc1	19	-1	1	-19	4	1
Cc1nc2nc(-c3cccs3)cn2nc1C	-8	-4	0	-105	57*	-2
O=C(CSc1nc2sc3c(c2c(=O)n1-c1ccccc1)CCCC3)N/N=C/c1ccccc1C(=O)O	·	·	·	·	0	·
COc1ccc(NC(=O)/C(C#N)=C/c2ccc3c(c2)n(C)c(=O)n3C)cc1	1	-28	1	-80	-2	1
CCC(=O)Oc1ccc2c(c1)O/C(=C\c1ccco1)C2=O	31	-114	0	81*	-21	0
CN(C)c1nnnn1-c1ccc(OC(F)(F)F)cc1	23	2	1	1	-1	0
N=c1c(S(=O)(=O)c2ccc(Br)cc2)cc2c(=O)n3ccccc3nc2n1C1CCCC1	·	·	·	·	69*	·
CCNc1nc2c(c(=O)n(C)c(=O)n2C)n1CCCc1ccccc1	·	·	·	·	-3	·
O=C(COc1ccccc1Cl)Nc1ccc(CN2CCCCC2)cc1	-1	-1	3	-2	31*	1
CC1=C(C#N)C(=O)OC(C)(C)C1	0	32	1	78*	72*	0
CC(=O)c1c(C)[nH]c(C(=O)NCc2ccccc2)c1C	0	50*	0	3	-5	0
CCOC(=O)c1cc2ccc(OC(=O)c3ccco3)cc2oc1=O	136*	18	0	62*	182*	-2
COc1cc(NC(=O)CN(C)CCOc2ccccc2)c(C)cc1[N+](=O)[O-]	·	·	·	·	0	·
O=C(Nc1nc2c(s1)CN(Cc1ccccc1)CC2)c1cccc(S(=O)(=O)N2CCc3ccccc32)c1	5	-6	1	-3	140*	0
Clc1cccc(Cl)c1Cn1ccc(C2CC2)n1	-22	-2	2	1	-2	97*
CNc1c(NS(=O)(=O)c2ccc(F)c(Cl)c2)c(=O)oc2ccccc12	·	·	·	·	-3	·
Nc1cc(C(=O)OCC(=O)NCCCc2ccccc2)ccc1Cl	·	·	·	·	3	·
Cc1ccc(NC(=O)COc2ccc(/C=N/NC(=O)CSCc3ccccc3)cc2)cc1	1	0	17	4	-3	-5
Cc1cc(/C=N/NC(N)=S)c(O)c(/C=N/NC(N)=S)c1	-43	-137	0	43	60*	-2
COC(=O)c1ccc2[nH]c(C)c(CN3CCCC3)c(=O)c2c1	-1	16	2	64*	-3	0
COc1ccc(CCNC(=O)c2cc(-c3ccccn3)nc3c(Cl)cccc23)cc1OC	24	-1	0	0	24*	-1
Cc1cccc(NC(=O)c2ccc(Cn3cc(C(F)(F)F)ccc3=O)cc2)c1	1	-4	0	1	48*	-4

Compound activity: PubChem BioAssay, several laboratories
